Measurements taken from ChEMBL document CHEMBL1137333, “Synthesis, radiosynthesis, and biological evaluation of carbon-11 labeled 2beta-carbomethoxy-3beta-(3'-((Z)-2-haloethenyl)phenyl)nortropanes: candidate radioligands for in vivo imaging of the serotonin transporter with positron emission tomography” (J Med Chem, 2006).

Key:
Cynomolgus monkey [1] = assay: Ratio of uptake in medulla to cerebellum of anesthetized cynomolgus monkey after 85 mins; assay type: ADME, organism-based; conditions: in vivo
In short: (§1)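 Baseline microPET (Concorde P4) in anesthetized cynomolgus monkey after injection of the [11C]-labelled tracer. Regional time-activity curves were taken, and each region's uptake was divided by cerebellum uptake (low-SERT reference) at 65, 85 and 105 min postinjection.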

Cynomolgus monkey [2] = assay: Uptake in anesthetized cynomolgus monkey caudate after 27.5 mins; assay type: ADME, organism-based, Caudate nucleus; conditions: in vivo
In short: (§2)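 Baseline microPET (Concorde P4) regional brain time-activity curves in anesthetized cynomolgus monkey following injection of the [11C]-labelled tracer, with radioactivity followed over the scan.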

Cynomolgus monkey [3] = assay: Ratio of uptake in thalamus to cerebellum of anesthetized cynomolgus monkey after 85 mins; assay type: ADME, organism-based; conditions: in vivo; in short: as §1
Cynomolgus monkey [4] = assay: Uptake in anesthetized cynomolgus monkey midbrain after 55.0 mins; assay type: ADME, organism-based; conditions: in vivo
In short: (§3)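 Baseline microPET scan (P4 scanner) of anesthetized cynomolgus monkeys after injection of the carbon-11 labelled nortropane tracer. Two baseline studies were run per tracer. Radioactivity was followed over time in regional brain time-activity curves.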

Cynomolgus monkey [5] = assay: Uptake in anesthetized cynomolgus monkey putamen after 75.0 mins; assay type: ADME, organism-based; conditions: in vivo, 1.25 h
In short: (§4)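 Baseline microPET (Concorde P4) scan in anesthetized cynomolgus monkeys after injection of the carbon-11 labeled tracer, with no chase drug. Regional brain time-activity curves were followed over the scan. Tracer radiochemical purity and specific activity were determined by analytical HPLC at the time of injection.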

Cynomolgus monkey [6] = assay: Uptake in anesthetized cynomolgus monkey midbrain after 45.0 mins; assay type: ADME, organism-based; conditions: in vivo, 0.75 h; in short: as §3
Cynomolgus monkey [7] = assay: Uptake in anesthetized cynomolgus monkey frontal after 4.5 mins; assay type: ADME, organism-based, Frontal cortex; conditions: in vivo, 0.075 h; in short: as §3
Cynomolgus monkey [8] = assay: Ratio of uptake in midbrain to cerebellum of anesthetized cynomolgus monkey after 105 mins; assay type: ADME, organism-based; conditions: in vivo, 1.75 h; in short: as §1
Cynomolgus monkey [9] = assay: Uptake in anesthetized cynomolgus monkey putamen after 35.0 mins; assay type: ADME, organism-based; conditions: in vivo; in short: as §4
Cynomolgus monkey [10] = assay: Ratio of uptake in medulla to cerebellum of anesthetized cynomolgus monkey after 65 mins; assay type: ADME, organism-based; conditions: in vivo; in short: as §1
Cynomolgus monkey [11] = assay: Uptake in anesthetized cynomolgus monkey medulla after 6.5 mins; assay type: ADME, organism-based, Medulla of organ; conditions: in vivo; in short: as §3
Cynomolgus monkey [12] = assay: Uptake in anesthetized cynomolgus monkey occipital after 65.0 mins; assay type: ADME, organism-based, Macaca mulatta, Occipital cortex; conditions: rhesus monkey, in vivo; in short: as §3
Cynomolgus monkey [13] = assay: Uptake in anesthetized cynomolgus monkey thalamus after 3.5 mins; assay type: ADME, organism-based; conditions: in vivo; in short: as §4
Cynomolgus monkey [14] = assay: Uptake in anesthetized cynomolgus monkey pons after 1.5 mins; assay type: ADME, organism-based, Macaca mulatta; conditions: rhesus monkey, in vivo, 0.025 h; in short: as §3
Cynomolgus monkey [15] = assay: Ratio of uptake in midbrain to cerebellum of anesthetized cynomolgus monkey after 85 mins; assay type: ADME, organism-based; conditions: in vivo; in short: as §1
Cynomolgus monkey [16] = assay: Uptake in anesthetized cynomolgus monkey occipital after 55.0 mins; assay type: ADME, organism-based, Occipital cortex; conditions: in vivo; in short: as §3
Cynomolgus monkey [17] = assay: Uptake in anesthetized cynomolgus monkey occipital after 2.5 mins; assay type: ADME, organism-based, Macaca mulatta, Occipital cortex; conditions: rhesus monkey, in vivo; in short: as §3
Cynomolgus monkey [18] = assay: Ratio of uptake in putamen to cerebellum of anesthetized cynomolgus monkey after 65 mins; assay type: ADME, organism-based; conditions: in vivo; in short: as §1
Cynomolgus monkey [19] = assay: Uptake in anesthetized cynomolgus monkey caudate after 75.0 mins; assay type: ADME, organism-based, Caudate nucleus; conditions: in vivo, 1.25 h; in short: as §2
Cynomolgus monkey [20] = assay: Uptake in anesthetized cynomolgus monkey medulla after 27.5 mins; assay type: ADME, organism-based, Medulla of organ; conditions: in vivo; in short: as §3
Cynomolgus monkey [21] = assay: Ratio of uptake in frontal to cerebellum of anesthetized cynomolgus monkey after 65 mins; assay type: ADME, organism-based; conditions: in vivo; in short: as §1
Cynomolgus monkey [22] = assay: Uptake in anesthetized cynomolgus monkey pons after 95.0 mins; assay type: ADME, organism-based; conditions: in vivo; in short: as §4
Cynomolgus monkey [23] = assay: Uptake in anesthetized cynomolgus monkey medulla after 0.5 mins; assay type: ADME, organism-based, Medulla of organ; conditions: in vivo; in short: as §3
Cynomolgus monkey [24] = assay: Uptake in anesthetized cynomolgus monkey medulla after 2.5 mins; assay type: ADME, organism-based, Medulla of organ; conditions: in vivo; in short: as §3
Cynomolgus monkey [25] = assay: Uptake in anesthetized cynomolgus monkey cerebellum after 1.5 mins; assay type: ADME, organism-based; conditions: in vivo, 0.025 h; in short: as §2
Cynomolgus monkey [26] = assay: Uptake in anesthetized cynomolgus monkey medulla after 55.0 mins; assay type: ADME, organism-based, Medulla of organ; conditions: in vivo; in short: as §3
Cynomolgus monkey [27] = assay: Uptake in anesthetized cynomolgus monkey frontal after 22.5 mins; assay type: ADME, organism-based, Frontal cortex; conditions: in vivo, 0.375 h; in short: as §3
Cynomolgus monkey [28] = assay: Uptake in anesthetized cynomolgus monkey putamen after 3.5 mins; assay type: ADME, organism-based; conditions: in vivo; in short: as §4
Cynomolgus monkey [29] = assay: Uptake in anesthetized cynomolgus monkey midbrain after 6.5 mins; assay type: ADME, organism-based; conditions: in vivo; in short: as §3
Cynomolgus monkey [30] = assay: Uptake in anesthetized cynomolgus monkey frontal after 105.0 mins; assay type: ADME, organism-based, Frontal cortex; conditions: in vivo, 1.75 h; in short: as §3
Cynomolgus monkey [31] = assay: Ratio of uptake in caudate to cerebellum of anesthetized cynomolgus monkey after 105 mins; assay type: ADME, organism-based; conditions: in vivo, 1.75 h; in short: as §1
Cynomolgus monkey [32] = assay: Uptake in anesthetized cynomolgus monkey frontal after 27.5 mins; assay type: ADME, organism-based, Frontal cortex; conditions: in vivo; in short: as §3
Cynomolgus monkey [33] = assay: Uptake in anesthetized cynomolgus monkey frontal after 35.0 mins; assay type: ADME, organism-based, Frontal cortex; conditions: in vivo; in short: as §3
Cynomolgus monkey [34] = assay: Uptake in anesthetized cynomolgus monkey midbrain after 95.0 mins; assay type: ADME, organism-based; conditions: in vivo; in short: as §3
Cynomolgus monkey [35] = assay: Uptake in anesthetized cynomolgus monkey caudate after 45.0 mins; assay type: ADME, organism-based, Caudate nucleus; conditions: in vivo, 0.75 h; in short: as §2

[11CH3]OC(=O)[C@@H]1C2CCC(C[C@@H]1c1cccc(/C=C/I)c1)N2 (stereo not given in full)
Ratio (Cynomolgus monkey [1]): 1.8 | Drug uptake (Cynomolgus monkey [2]): 5.41 | Ratio (Cynomolgus monkey [3]): 1.8 | Drug uptake (Cynomolgus monkey [4]): 7.57 | Drug uptake (Cynomolgus monkey [5]): 6.92 | Drug uptake (Cynomolgus monkey [6]): 7.66 | Drug uptake (Cynomolgus monkey [7]): 1.91 | Ratio (Cynomolgus monkey [8]): 2.4 | Drug uptake (Cynomolgus monkey [9]): 7.2 | Ratio (Cynomolgus monkey [10]): 1.6 | Drug uptake (Cynomolgus monkey [11]): 5.28 | Drug uptake (Cynomolgus monkey [12]): 4.4 | Drug uptake (Cynomolgus monkey [13]): 2.1 | Drug uptake (Cynomolgus monkey [14]): 0.29 | Ratio (Cynomolgus monkey [15]): 2 | Drug uptake (Cynomolgus monkey [16]): 4.58 | Drug uptake (Cynomolgus monkey [17]): 0.85 | Ratio (Cynomolgus monkey [18]): 1.6 | Drug uptake (Cynomolgus monkey [19]): 5.71 | Drug uptake (Cynomolgus monkey [20]): 7.04 | Ratio (Cynomolgus monkey [21]): 1 | Drug uptake (Cynomolgus monkey [22]): 5.84 | Drug uptake (Cynomolgus monkey [23]): 0.02 | Drug uptake (Cynomolgus monkey [24]): 1.4 | Drug uptake (Cynomolgus monkey [25]): 0.38 | Drug uptake (Cynomolgus monkey [26]): 7.26 | Drug uptake (Cynomolgus monkey [27]): 4.03 | Drug uptake (Cynomolgus monkey [28]): 2.12 | Drug uptake (Cynomolgus monkey [29]): 4.97 | Drug uptake (Cynomolgus monkey [30]): 3.42 | Ratio (Cynomolgus monkey [31]): 1.7 | Drug uptake (Cynomolgus monkey [32]): 4.09 | Drug uptake (Cynomolgus monkey [33]): 4.13 | Drug uptake (Cynomolgus monkey [34]): 7.11 | Drug uptake (Cynomolgus monkey [35]): 5.77
